# Screens from PubChem.
# Shown are actives, neighbours in structure and some others; about 1.4% of the full set was active somewhere.
# thrombin 1536: blocks human thrombin protease activity; inhibition, % at 5 µM; alpha-thrombin, Boc-VPR-AMC fluorogenic substrate cleavage; P00734; hit rate 0.26% among 220,000;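 active = inhibition at or above 40%; inactive = inhibition below 40%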
#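 Material: human alpha-thrombin protein; Also added: Boc-VPR-AMC substrate, 15 µM final; Timing: enzyme reaction carried out at room temperature; Signal: fluorescence, ex 355 nm, em 460 nm; Measure: % inhibition of thrombin; Controls: enzyme without compound as high, wells lacking enzyme as low.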
# hK5 inh: kallikrein 5 (human) inhibition. Q9Y337. recombinant hK5, fluorogenic AMC substrate cleavage. inhibition, % at 5 µM. hit rate 0.59% among 210,000;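 active = inhibition of 40% or more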
# Target sequence (Q9Y337 67-293 limits assumed): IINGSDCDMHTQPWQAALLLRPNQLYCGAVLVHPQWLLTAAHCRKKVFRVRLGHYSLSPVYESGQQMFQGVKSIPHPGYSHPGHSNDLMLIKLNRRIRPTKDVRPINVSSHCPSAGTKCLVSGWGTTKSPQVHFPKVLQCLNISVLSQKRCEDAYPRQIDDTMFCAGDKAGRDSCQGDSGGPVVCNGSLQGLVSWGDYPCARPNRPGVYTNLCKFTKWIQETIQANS
# FXIa inh 1536: inhibitors of human coagulation factor XIa; P03951; purified FXIa, Boc-Glu-Ala-Arg-AMC fluorogenic substrate; inhibition, % at 5 µM; hit rate 0.14% among 220,000;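 active = inhibition of at least 40%; inactive = inhibition below 40%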;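 note: fluorescence of freed AMC excited at 355 nm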
# Calpain2 inh: calpain II (pig) inhibition. purified calpain II, fluorogenic peptide substrate, 30 min. inhibition, % at 16 µM. hit rate 0.37% among 220,000. AID 1236;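 active = inhibition above about 50%, limit read from the data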
# FXIIa inh: inhibitors of human coagulation factor XIIa | P00748 | purified FXIIa, Boc-QGR-AMC fluorogenic substrate, 2 h | inhibition, % at 5 µM | hit rate 0.3% among 220,000 | AID 800; in the data active = inhibition above about 40%
# Hits are given with their value; i = inactive; nt = no result given; ! = a repeat was not active.
SMILES,thrombin 1536,hK5 inh,FXIa inh 1536,Calpain2 inh,FXIIa inh
O=C1CC(c2ccccc2)n2nc(NS(=O)(=O)c3ccccc3)nc2N1 (configuration not stated),i,i,i,i,i
CCO/C(=C/c1sc2ccc(OC)cc2[n+]1CCCS(=O)(=O)[O-])CC,i,i,i,i,i
O=C(O)Cc1ccccc1C(=O)O,44,i,i,i,i
CSc1ccc(/C=C/C(=O)c2ccc(NC(=O)C(C)C)cc2)cc1,i,i,i,i,i
O=C(c1ccccc1)n1nc(-c2ccccc2)nc1NCc1ccco1,72.9,i,i,i,i
COc1cccc(-n2nnc3c(=O)n(CC(=O)OCc4ccccc4)cnc32)c1,i,i,i,i,i
OC(COc1c(Br)cc(Br)cc1Br)CN1CCOCC1 (configuration not stated),i,i,i,i,i
CC(=O)Nc1ccccc1-c1nc2ccc(C(=O)N3CCN(c4cccc(C)c4)C(C)C3)cc2[nH]c1=O (configuration not stated),i,59,i,i,i
CCc1ccc(Nc2cc(C)nc3nc(C)nn23)cc1,i,i,i,i,i
Cc1ccc(C2CC(c3cccs3)=NN2C(=O)c2ccco2)o1 (configuration not stated),i,i,i,51.4,i
NC(=S)NNC(=O)c1cccc(Br)c1,i,i,i,i,i
CCOC(=O)c1sc(N)c(C#N)c1CSc1nc2ccc(C)cc2[nH]1,i,40.0,i,i,i
COc1ccc(N2C(=O)N(Cc3ccccc3F)c3ccccc3S2(=O)=O)cc1,i,i,i,58,i
C[C@H](NS(=O)(=O)c1ccc(Cl)cc1)C(=O)OCC(=O)NC(=O)Nc1ccc2c(c1)OCCO2,i,i,i,i,i
COc1ccc(-n2c(CNc3ccc(C)cc3)nnc2SCC(=O)Nc2nc(-c3ccccc3)cs2)cc1,i,i,i,68.5,i
CC(/C=C/C1(O)C(C)CC(O)CC1(C)C)OC1OC(CO)C(O)C(O)C1O (configuration not stated),i,i,i,i,i
COc1ccccc1CNC(=O)c1cccc(C)c1[N+](=O)[O-],i,i,i,i,i
Nc1ccc(C(CC(=O)O)n2cccc2)cc1 (configuration not stated),i,i,i,i,i
CCOc1ccc(NC(=O)CCN2CCN(S(=O)(=O)c3ccc(Cl)cc3)CC2)cc1,i,55,i,i,i
Cc1nn(C)c(=S)n1-c1ccc(Cl)cc1,i,44,i,i,i
CCCc1ccc(OC(=O)c2ccc(O)cc2Cl)cc1,i,i,i,62,i
O=C(O)C1=C[C@@H](c2csc3ccccc23)C[C@@H](OCCCCO)O1,i,i,i,i,i
CCOC(=O)C1CCN(CCC(=O)Nc2ccc(F)cc2)CC1,i,i,i,i,i
COC(=O)c1ccccc1NC(=O)c1cc2nc(C3CC3)cc(C(F)(F)F)n2n1,i,i,i,i,i
O=C(CCN1C(=O)S/C(=C/c2ccc(Cl)cc2)C1=O)N1CCOCC1,i,i,i,i,i
SMILES,thrombin 1536,hK5 inh,FXIa inh 1536,Calpain2 inh,FXIIa inh
On1onc2c3cc(-c4ccccc4)nc3ccc21,i,i,i,82.5,i
CCN(CC)C(=O)CSc1ccccc1N,i,47,i,i,i
Cc1nc(/N=C\N(C)C)sc1C(=O)Nc1ccccc1,i,48.0,i,i,i
NC(=O)COC(=O)c1ccc(Cl)c(S(=O)(=O)N2CCN(c3ccc(F)cc3)CC2)c1,i,45.1,i,i,i
NC(=O)Cc1ccc(C(=O)c2ccc(F)cc2)s1,i,i,i,i,i
CN(C)C(=O)COC(=O)c1ccccc1OCC(=O)Nc1ccc(SC(F)F)cc1,i,i,i,i,i
Oc1ccc(/C=N/Nc2nn3cnnc3c3ccccc23)cc1,i,i,i,i,i
O=C(O)c1cccc(N2CCCC2=O)c1,i,i,i,i,i
O=C(O)/C=C/C(=O)Nc1cccnc1,i,72,i,i,i
CCC(C)NS(=O)(=O)c1ccc(OCC(=O)NCc2cccnc2)cc1 (configuration not stated),i,i,i,i,i
Cc1cc(Nc2ccc(C)c(C)c2)n2nc(C)nc2n1,i,i,i,i,42.4
COc1ccc(NC(=S)N/N=C2\CC(C)(C)Oc3ccc(O)cc32)cc1,i,i,i,i,i
CC(=O)Nc1nnc(SCc2ccc(F)cc2)s1,i,55.5,i,i,i
COc1cc(NC(=O)Nc2ccccc2OC)c(OC)cc1NC(=O)CN1CCCCC1,i,i,i,i,i
Cc1ccc(NC(=O)c2ccc(C(C)(C)C)cc2)cc1-n1cnnn1,i,i,i,62.1,i
S=c1[nH]nc(-c2ccncc2)n1/N=C/C=C/c1ccco1,i,i,i,i,74
CCOCCCNC(=O)C1CCCN1S(=O)(=O)c1ccc(Cl)cc1 (configuration not stated),i,i,i,i,i
S=C1NC2=C(C(c3ccc(Br)cc3)N1)N1CCC2CC1 (configuration not stated),i,75.6,i,i,i
Fc1ccc(SCCc2ccccn2)cc1,i,i,i,i,40!
Cc1ccc(NC(=O)COC(=O)CCc2ccc(S(=O)(=O)N3CCOCC3)cc2)cc1C,i,i,i,i,i
COc1ccc(/C=C/C(=O)OCC(=O)Nc2ccc(N3CCOCC3)cc2)cc1,i,82,i,i,i
CC(C)OC(=O)c1cccc(NC(=O)CSc2nnc(N)s2)c1,i,i,i,i,103
COc1ccc(CCNC(=O)C(=O)NCC2CCCO2)cc1OC (configuration not stated),i,51,i,i,i
Cc1ccc2c(c1)nnn2C1CCN(C(=O)C2CCCCC2)CC1,i,i,i,i,i
Cc1ccc(C)c(-c2nc3cc(N)ccc3o2)c1,i,i,i,i,41
SMILES,thrombin 1536,hK5 inh,FXIa inh 1536,Calpain2 inh,FXIIa inh
O=C(COC(=O)CC12CC3CC(CC(C3)C1)C2)Nc1cccnc1Cl,i,i,i,59.3,i
CN(CCc1cnn(C)c1)Cc1nc(Cc2ccccc2)no1,i,nt,i,i,i
C(=N\n1cnnc1)/c1cccn1-c1ccccc1,i,i,i,i,i
Cc1n[nH]c(C)c1CCC(=O)N/N=C/c1cccs1,i,69.0,i,i,47.9
CC1CCc2[nH]nc(C(=O)O)c2C1 (configuration not stated),78,i,i,i,i
O=c1[nH]c2ccc(Cl)cc2c(-c2ccccc2)c1CN1CCOCC1,i,i,i,i,i
Cc1ccc(NC(=O)N(CCC#N)Cc2ccccc2)cc1,i,i,i,i,i
COc1cc(/C=C2/C(=O)NN(c3cccc(C)c3)C2=O)ccc1OC(=O)c1ccco1,i,60,i,i,i
CN(c1ccc(C(=O)NCc2ccccc2)cc1)S(C)(=O)=O,i,40.1,i,i,i
